# Experimental data from ChEMBL document CHEMBL5724801, “EUbOPEN Chemogenomics Library - Multiplex” (2024).
# Values joined by “and” are separate entries in the source; they are usually repeats but may differ in a detail not shown here. Equal values may be shown once.
# Test system: Fibroblast
# Test: Multiplex assay against human fibroblast
# Format: toxicity, cell-based
# Procedure, shortened: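 Tubulin, mitochondrial-mass and membrane-permeability phenotypes are per cents of healthy-nucleus cells. Cells were gated by CellPathfinder machine learning into Hoechst high-intensity objects or normal cells, normal cells into healthy, pyknosed or fragmented nuclei, and pyknosed cells into mitotic or apoptotic. Before that, live cells stained at seeding with Hoechst33342, BioTracker Green Microtubule Cytoskeleton Dye, MitoTracker Red and Annexin V Alexa Fluor 680 were imaged on a CQ1 microscope at 37°C and 5% CO2 after compound addition.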
# [1] = 12 h, 1 µM, compound concentration 1 uM
# [2] = 12 h, 10 µM, compound concentration 10 uM
# [3] = 24 h, 1 µM, compound concentration 1 uM
# [4] = 24 h, 10 µM, compound concentration 10 uM
# [5] = 48 h, 1 µM, compound concentration 1 uM
# [6] = 48 h, 10 µM, compound concentration 10 uM
structure (smiles),measurement,setting,value
CC(C)CNc1nc(N2CCN(CC3CCCOC3)CC2)ncc1C(=O)NCc1ccccc1 (stereo unspecified),Population Apoptotic (%),[1],34% and 80.22%
same,Population Fragmented Nuclei (%),[1],39.83% and 19.74%
same,Population Healthy Nuclei (%),[1],17.8% and 20.39%
same,Population Hoechst High Intensity Objects (%),[1],0%
same,Population Membrane Permeable-Phenotype (%),[1],9.52% and 19.35%
same,Population Mitochondria Different-Phenotype (%),[1],9.52% and 6.45%
same,Population Normal (%),[1],100%
same,Population Pyknosed Nuclei (%),[1],42.37% and 59.87%
same,Total Cell Count,[1],118 and 152
same,Population Apoptotic (%),[2],39.68% and 87.25%
same,Population Fragmented Nuclei (%),[2],33.58% and 21.43%
same,Population Healthy Nuclei (%),[2],19.4% and 12.34%
same,Population Hoechst High Intensity Objects (%),[2],0%
same,Population Mitochondria Different-Phenotype (%),[2],57.69% and 63.16%
same,Population Normal (%),[2],100%
same,Population Pyknosed Nuclei (%),[2],47.01% and 66.23%
same,Population Tubulin-Different-Phenotype (%),[2],57.69% and 94.74%
same,Total Cell Count,[2],134 and 154
same,Population Apoptotic (%),[3],32.61% and 81.58%
same,Population Healthy Nuclei (%),[3],30.28% and 37.59%
same,Population Hoechst High Intensity Objects (%),[3],0%
same,Population Membrane Permeable-Phenotype (%),[3],9.09% and 24.53%
same,Population Mitochondria Different-Phenotype (%),[3],24.24% and 15.09%
same,Population Normal (%),[3],100%
same,Population Pyknosed Nuclei (%),[3],42.2% and 53.9%
same,Population Tubulin-Different-Phenotype (%),[3],39.39% and 67.92%
same,Total Cell Count,[3],109 and 141
same,Population Apoptotic (%),[4],59.65% and 72.31%
same,Population Fragmented Nuclei (%),[4],28.46% and 10.32%
same,Population Healthy Nuclei (%),[4],27.69% and 47.74%
same,Population Hoechst High Intensity Objects (%),[4],0%
same,Population Mitochondria Different-Phenotype (%),[4],58.33% and 47.3%
same,Population Mitotic Cells (%),[4],40.35% and 27.69%
same,Population Normal (%),[4],100%
same,Population Pyknosed Nuclei (%),[4],43.85% and 41.94%
same,Population Tubulin-Different-Phenotype (%),[4],66.67% and 87.84%
same,Total Cell Count,[4],130 and 155
same,Population Apoptotic (%),[5],33.33% and 68.42%
same,Population Fragmented Nuclei (%),[5],15.25% and 14.4%
same,Population Healthy Nuclei (%),[5],64.41% and 70.4%
same,Population Hoechst High Intensity Objects (%),[5],0%
same,Population Membrane Permeable-Phenotype (%),[5],13.16% and 19.32%
same,Population Mitochondria Different-Phenotype (%),[5],36.84% and 19.32%
same,Population Mitotic Cells (%),[5],66.67% and 31.58%
same,Population Normal (%),[5],100%
same,Population Pyknosed Nuclei (%),[5],20.34% and 15.2%
same,Population Tubulin-Different-Phenotype (%),[5],35.53% and 67.05%
same,Total Cell Count,[5],118 and 125
same,Population Apoptotic (%),[6],52.78% and 75%
same,Population Fragmented Nuclei (%),[6],19.46% and 17.61%
same,Population Healthy Nuclei (%),[6],56.38% and 72.33%
same,Population Hoechst High Intensity Objects (%),[6],0%
same,Population Mitochondria Different-Phenotype (%),[6],60.71% and 47.83%
same,Population Mitotic Cells (%),[6],47.22% and 25%
same,Population Normal (%),[6],100%
same,Population Pyknosed Nuclei (%),[6],24.16% and 10.06%
same,Population Tubulin-Different-Phenotype (%),[6],70.24% and 84.35%
same,Total Cell Count,[6],149 and 159
CCCN1CCC[C@@H]2Cc3n[nH]cc3C[C@H]21.Cl [QUINPIROLE HYDROCHLORIDE],Population Apoptotic (%),[1],45% and 52%
same,Population Fragmented Nuclei (%),[1],14% and 22%
same,Population Healthy Nuclei (%),[1],65% and 60%
same,Population Hoechst High Intensity Objects (%),[1],2% and 6%
same,Population Membrane Permeable-Phenotype (%),[1],0% and 7%
same,Population Mitochondria Different-Phenotype (%),[1],3% and 6%
same,Population Mitotic Cells (%),[1],54% and 47%
same,Population Normal (%),[1],97% and 93%
same,Population Pyknosed Nuclei (%),[1],20% and 17%
same,Population Tubulin-Different-Phenotype (%),[1],17% and 50%
same,Total Cell Count,[1],156 and 139
same,Population Apoptotic (%),[2],58% and 45%
same,Population Fragmented Nuclei (%),[2],16% and 23%
same,Population Healthy Nuclei (%),[2],68% and 59%
same,Population Hoechst High Intensity Objects (%),[2],4% and 2%
same,Population Membrane Permeable-Phenotype (%),[2],1% and 10%
same,Population Mitochondria Different-Phenotype (%),[2],6%
same,Population Mitotic Cells (%),[2],41% and 54%
same,Population Normal (%),[2],95% and 97%
same,Population Pyknosed Nuclei (%),[2],15% and 17%
same,Population Tubulin-Different-Phenotype (%),[2],33% and 55%
same,Total Cell Count,[2],115 and 184
same,Population Apoptotic (%),[3],52% and 34%
same,Population Fragmented Nuclei (%),[3],21% and 28%
same,Population Healthy Nuclei (%),[3],64% and 53%
same,Population Hoechst High Intensity Objects (%),[3],1% and 2%
same,Population Membrane Permeable-Phenotype (%),[3],0% and 1%
same,Population Mitochondria Different-Phenotype (%),[3],2% and 7%
same,Population Mitotic Cells (%),[3],47% and 65%
same,Population Normal (%),[3],98%
same,Population Pyknosed Nuclei (%),[3],13% and 17%
same,Total Cell Count,[3],172 and 150
same,Population Apoptotic (%),[4],75% and 55%
same,Population Fragmented Nuclei (%),[4],22% and 38%
same,Population Healthy Nuclei (%),[4],67% and 51%
same,Population Hoechst High Intensity Objects (%),[4],2% and 1%
same,Population Membrane Permeable-Phenotype (%),[4],0% and 7%
same,Population Mitochondria Different-Phenotype (%),[4],7% and 3%
same,Population Mitotic Cells (%),[4],25% and 45%
same,Population Normal (%),[4],97% and 98%
same,Population Pyknosed Nuclei (%),[4],10% and 9%
same,Population Tubulin-Different-Phenotype (%),[4],32% and 39%
same,Total Cell Count,[4],119 and 209
same,Population Apoptotic (%),[5],68% and 38%
same,Population Fragmented Nuclei (%),[5],23% and 37%
same,Population Healthy Nuclei (%),[5],62% and 53%
same,Population Hoechst High Intensity Objects (%),[5],3% and 1%
same,Population Membrane Permeable-Phenotype (%),[5],0% and 8%
same,Population Mitochondria Different-Phenotype (%),[5],3% and 4%
same,Population Mitotic Cells (%),[5],32% and 61%
same,Population Normal (%),[5],96% and 98%
same,Population Pyknosed Nuclei (%),[5],14% and 8%
same,Population Tubulin-Different-Phenotype (%),[5],21% and 42%
same,Total Cell Count,[5],175 and 157
same,Population Apoptotic (%),[6],53% and 46%
same,Population Fragmented Nuclei (%),[6],23% and 43%
same,Population Healthy Nuclei (%),[6],65% and 48%
same,Population Hoechst High Intensity Objects (%),[6],1% and 3%
same,Population Membrane Permeable-Phenotype (%),[6],2%
same,Population Mitochondria Different-Phenotype (%),[6],6% and 4%
same,Population Mitotic Cells (%),[6],46% and 53%
same,Population Normal (%),[6],98% and 96%
same,Population Pyknosed Nuclei (%),[6],11% and 8%
same,Population Tubulin-Different-Phenotype (%),[6],31% and 48%
same,Total Cell Count,[6],119 and 192
COCCNc1cc(NC(=O)N2CCCc3cc(CN4CCN(C)CC4=O)c(C=O)nc32)ncc1C#N [FGF401],Population Apoptotic (%),[1],10.64% and 13.95%
same,Population Fragmented Nuclei (%),[1],11.5% and 4.82%
same,Population Healthy Nuclei (%),[1],65% and 77.91%
same,Population Hoechst High Intensity Objects (%),[1],0%
same,Population Membrane Permeable-Phenotype (%),[1],3.85% and 1.03%
same,Population Mitochondria Different-Phenotype (%),[1],6.15% and 8.25%
same,Population Mitotic Cells (%),[1],89.36% and 86.05%
same,Population Normal (%),[1],100%
same,Population Pyknosed Nuclei (%),[1],23.5% and 17.27%
same,Population Tubulin-Different-Phenotype (%),[1],13.08% and 10.31%
same,Total Cell Count,[1],200 and 249
same,Population Apoptotic (%),[2],14.63% and 19.35%
same,Population Fragmented Nuclei (%),[2],15.03% and 6.59%
same,Population Healthy Nuclei (%),[2],58.17% and 76.37%
same,Population Hoechst High Intensity Objects (%),[2],0%
same,Population Membrane Permeable-Phenotype (%),[2],3.37% and 5.76%
same,Population Mitochondria Different-Phenotype (%),[2],11.24% and 10.07%
same,Population Mitotic Cells (%),[2],85.37% and 80.65%
same,Population Normal (%),[2],100%
same,Population Pyknosed Nuclei (%),[2],26.8% and 17.03%
same,Population Tubulin-Different-Phenotype (%),[2],22.47% and 25.9%
same,Total Cell Count,[2],153 and 182
same,Population Apoptotic (%),[3],11.11% and 15.38%
same,Population Fragmented Nuclei (%),[3],11.01% and 5.33%
same,Population Healthy Nuclei (%),[3],68.35% and 89.34%
same,Population Hoechst High Intensity Objects (%),[3],0%
same,Population Membrane Permeable-Phenotype (%),[3],7.38% and 0.46%
same,Population Mitochondria Different-Phenotype (%),[3],4.7% and 6.42%
same,Population Mitotic Cells (%),[3],88.89% and 84.62%
same,Population Normal (%),[3],100%
same,Population Tubulin-Different-Phenotype (%),[3],9.4% and 12.84%
same,Total Cell Count,[3],218 and 244
same,Population Apoptotic (%),[4],8.57% and 3.23%
same,Population Fragmented Nuclei (%),[4],12.26% and 4.02%
same,Population Healthy Nuclei (%),[4],65.16% and 80.4%
same,Population Hoechst High Intensity Objects (%),[4],0%
same,Population Membrane Permeable-Phenotype (%),[4],8.91% and 3.75%
same,Population Mitochondria Different-Phenotype (%),[4],6.93% and 8.75%
same,Population Mitotic Cells (%),[4],91.43% and 96.77%
same,Population Normal (%),[4],100%
same,Population Pyknosed Nuclei (%),[4],22.58% and 15.58%
same,Population Tubulin-Different-Phenotype (%),[4],17.82% and 16.88%
same,Total Cell Count,[4],155 and 199
same,Population Fragmented Nuclei (%),[5],9.45% and 6.06%
same,Population Healthy Nuclei (%),[5],81.89% and 88.26%
same,Population Hoechst High Intensity Objects (%),[5],0%
same,Population Membrane Permeable-Phenotype (%),[5],0.48% and 1.29%
same,Population Mitochondria Different-Phenotype (%),[5],12.02% and 2.58%
same,Population Mitotic Cells (%),[5],63.64% and 93.33%
same,Population Normal (%),[5],100%
same,Population Pyknosed Nuclei (%),[5],8.66% and 5.68%
same,Population Tubulin-Different-Phenotype (%),[5],2.88% and 11.59%
same,Total Cell Count,[5],254 and 264
same,Population Apoptotic (%),[6],27.27% and 18.18%
same,Population Fragmented Nuclei (%),[6],9.49% and 6.84%
same,Population Healthy Nuclei (%),[6],83.54% and 87.37%
same,Population Hoechst High Intensity Objects (%),[6],0%
same,Population Membrane Permeable-Phenotype (%),[6],1.52% and 1.81%
same,Population Mitotic Cells (%),[6],72.73% and 81.82%
same,Population Normal (%),[6],100%
same,Population Pyknosed Nuclei (%),[6],6.96% and 5.79%
same,Population Tubulin-Different-Phenotype (%),[6],9.85% and 22.29%
same,Total Cell Count,[6],158 and 190
